Data as given in ChEMBL document CHEMBL2176910, “Identification of small molecule inhibitors of amyloid β-induced neuronal apoptosis acting through the imidazoline I(2) receptor” (J Med Chem, 2012).
Activity calls are given as the source filed them.

What was measured:
[1] = molecular target: T1, Muscarinic acetylcholine receptor M4 (Homo sapiens) (UniProt P08173); assay: Inhibition of radioligand binding to muscarinic M4 receptor at 10 uM
T1 sequence (whole entry): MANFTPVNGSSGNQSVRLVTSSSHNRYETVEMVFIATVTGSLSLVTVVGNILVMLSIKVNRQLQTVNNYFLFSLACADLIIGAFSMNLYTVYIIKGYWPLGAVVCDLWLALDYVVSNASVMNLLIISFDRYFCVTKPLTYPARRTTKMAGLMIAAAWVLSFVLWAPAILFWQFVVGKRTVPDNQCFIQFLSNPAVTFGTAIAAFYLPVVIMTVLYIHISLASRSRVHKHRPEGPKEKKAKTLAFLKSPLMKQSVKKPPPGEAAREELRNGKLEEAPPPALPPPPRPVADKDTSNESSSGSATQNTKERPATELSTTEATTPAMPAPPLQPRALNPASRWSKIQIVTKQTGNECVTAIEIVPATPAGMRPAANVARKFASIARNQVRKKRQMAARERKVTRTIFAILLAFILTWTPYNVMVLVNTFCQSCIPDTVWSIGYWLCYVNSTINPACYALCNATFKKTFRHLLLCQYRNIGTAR
In short: (§1)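 Part of an in vitro radioligand binding panel. Each target was tested against a potent standard radioligand for that site. The read-out was percent inhibition of specific binding, reported as an average value.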

[2] = species: Mus musculus; assay: Inhibition of imidazole receptor 2 in mouse hippocampal neurons assessed as reduction in tPA-induced Erk1/2 activation at 30 uM pre-incubated for 4 hrs before tPA stimulation by ELISA; settings: Hippocampus
In short: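 Primary mouse hippocampal neurons were stimulated with tPA (20 μg/mL, 1 h) with or without compound at 30 μM. Phospho-Erk1/2 was measured by ELISA with a phospho-specific antibody and normalized to total Erk1/2. Untreated cultures set the lower limit and tPA alone the upper limit.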

[3] = molecular target: T2, 5-hydroxytryptamine receptor 3A (Homo sapiens) (UniProt P46098); assay: Inhibition of radioligand binding to 5HT3 at 10 uM; in short: as §1
T2 sequence (whole entry): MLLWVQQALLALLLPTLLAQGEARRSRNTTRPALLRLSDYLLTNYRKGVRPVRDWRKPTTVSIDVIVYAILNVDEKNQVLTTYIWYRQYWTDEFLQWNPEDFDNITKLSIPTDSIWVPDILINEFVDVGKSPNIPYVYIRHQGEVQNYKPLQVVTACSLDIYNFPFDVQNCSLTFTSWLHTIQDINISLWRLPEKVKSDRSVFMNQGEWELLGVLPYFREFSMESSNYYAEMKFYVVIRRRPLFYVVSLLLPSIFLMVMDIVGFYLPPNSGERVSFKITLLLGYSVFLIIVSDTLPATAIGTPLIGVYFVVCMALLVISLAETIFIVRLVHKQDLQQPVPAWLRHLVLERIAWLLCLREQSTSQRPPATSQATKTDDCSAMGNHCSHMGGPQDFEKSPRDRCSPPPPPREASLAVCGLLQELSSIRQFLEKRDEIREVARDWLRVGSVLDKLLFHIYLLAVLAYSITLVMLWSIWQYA

[4] = molecular target: Delta-type opioid receptor (Homo sapiens) (UniProt P41143); assay: Inhibition of radioligand binding to DOP receptor at 10 uM; in short: as §1
Sequence of Delta-type opioid receptor (Homo sapiens) (P41143 whole entry): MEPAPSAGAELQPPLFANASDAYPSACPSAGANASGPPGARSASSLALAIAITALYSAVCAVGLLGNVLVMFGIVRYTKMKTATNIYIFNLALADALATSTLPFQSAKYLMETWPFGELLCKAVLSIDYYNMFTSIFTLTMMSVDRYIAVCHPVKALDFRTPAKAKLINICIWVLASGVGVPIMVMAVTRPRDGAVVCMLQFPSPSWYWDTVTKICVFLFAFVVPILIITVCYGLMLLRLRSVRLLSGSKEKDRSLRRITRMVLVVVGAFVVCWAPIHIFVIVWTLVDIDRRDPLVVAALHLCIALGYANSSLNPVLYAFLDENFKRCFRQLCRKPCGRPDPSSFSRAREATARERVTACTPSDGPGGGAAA

[5] = Displacement of [3H]idazoxan from rat cerebral cortex imidazole receptor 2 in presence of 1 uM yohimbine; assay type: tissue-based
[6] = molecular target: Mu-type opioid receptor (Homo sapiens) (UniProt P35372); assay: Inhibition of radioligand binding to MOP receptor at 10 uM; in short: as §1
Sequence of Mu-type opioid receptor (Homo sapiens) (P35372 whole entry): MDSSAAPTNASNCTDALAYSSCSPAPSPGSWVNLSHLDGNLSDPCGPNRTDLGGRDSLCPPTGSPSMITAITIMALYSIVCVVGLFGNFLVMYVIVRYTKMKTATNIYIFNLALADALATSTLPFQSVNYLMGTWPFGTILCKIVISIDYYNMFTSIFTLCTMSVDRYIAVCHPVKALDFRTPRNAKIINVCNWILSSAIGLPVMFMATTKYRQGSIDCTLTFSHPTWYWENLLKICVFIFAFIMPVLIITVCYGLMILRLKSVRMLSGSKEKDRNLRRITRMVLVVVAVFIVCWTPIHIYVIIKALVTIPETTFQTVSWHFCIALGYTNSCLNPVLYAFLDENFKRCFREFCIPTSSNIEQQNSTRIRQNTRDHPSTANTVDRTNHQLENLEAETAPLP

[7] = Inhibition of radioligand binding to Sigma receptor at 10 uM
[8] = molecular target: Acetylcholinesterase (Homo sapiens) (UniProt P22303); assay: Inhibition of AChE at 10 uM; in short: as §1
Sequence of Acetylcholinesterase (Homo sapiens) (P22303 whole entry, the tested form may be a part): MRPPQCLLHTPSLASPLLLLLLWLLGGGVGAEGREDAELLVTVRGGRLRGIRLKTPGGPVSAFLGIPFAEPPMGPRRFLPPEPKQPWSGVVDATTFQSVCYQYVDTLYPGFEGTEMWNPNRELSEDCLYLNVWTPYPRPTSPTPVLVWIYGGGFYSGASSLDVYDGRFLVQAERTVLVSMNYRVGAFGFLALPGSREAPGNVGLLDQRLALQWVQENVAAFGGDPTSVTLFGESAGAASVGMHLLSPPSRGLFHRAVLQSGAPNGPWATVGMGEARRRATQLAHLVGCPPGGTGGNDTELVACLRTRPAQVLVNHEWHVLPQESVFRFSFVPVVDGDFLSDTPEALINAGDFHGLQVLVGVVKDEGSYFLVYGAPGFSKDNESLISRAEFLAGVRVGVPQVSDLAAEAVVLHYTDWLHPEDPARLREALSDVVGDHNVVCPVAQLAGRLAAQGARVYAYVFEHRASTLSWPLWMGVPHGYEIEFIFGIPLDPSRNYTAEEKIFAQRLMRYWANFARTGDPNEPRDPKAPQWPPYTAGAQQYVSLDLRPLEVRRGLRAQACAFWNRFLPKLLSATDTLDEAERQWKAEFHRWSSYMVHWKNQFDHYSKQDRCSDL

[9] = test system: Hippocampal neuron; assay: Neuroprotective activity against Abeta-induced neuronal apoptosis in mouse hippocampal neurons assessed as reduction in DNA fragmentation at 30 uM pre-incubated for 4 hrs before Abeta challenge for 72 hrs by immunofluorescence microscopy; assay type: functional, tissue-based; settings: Hippocampus
In short: (§2)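 Primary mouse hippocampal neurons were exposed to Aβ (20 μM, 72 h) alone or with compound. Double immunofluorescence microscopy was then run for DNA fragmentation (TUNEL, green) and total neuronal nuclei (NeuN, red), with merged images. DNase-treated cells served as positive control.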

[10] = molecular target: T3, 5-hydroxytryptamine receptor 2C (Homo sapiens) (UniProt P28335); assay: Inhibition of radioligand binding to 5HT2C at 10 uM; in short: as §1
T3 sequence (whole entry): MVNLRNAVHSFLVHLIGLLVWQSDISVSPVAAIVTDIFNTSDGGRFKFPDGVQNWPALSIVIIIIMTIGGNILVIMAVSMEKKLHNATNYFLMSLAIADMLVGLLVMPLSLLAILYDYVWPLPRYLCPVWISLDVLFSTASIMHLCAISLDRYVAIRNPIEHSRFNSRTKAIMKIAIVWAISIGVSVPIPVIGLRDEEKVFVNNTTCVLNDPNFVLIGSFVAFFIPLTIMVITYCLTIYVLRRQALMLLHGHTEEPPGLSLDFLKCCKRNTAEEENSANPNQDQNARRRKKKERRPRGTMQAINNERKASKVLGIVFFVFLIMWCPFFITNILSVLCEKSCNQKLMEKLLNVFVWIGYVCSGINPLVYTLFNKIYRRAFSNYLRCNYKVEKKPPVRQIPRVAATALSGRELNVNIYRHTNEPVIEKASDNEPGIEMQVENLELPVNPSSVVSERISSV

[11] = Inhibition of radioligand binding to alpha2 adrenergic receptor at 10 uM; in short: as §1
[12] = test system: Hippocampal neuron; assay: Neuroprotective activity against Abeta-induced neuronal apoptosis in mouse hippocampal neurons assessed as reduction in total neuronal nuclei level at 30 uM pre-incubated for 4 hrs before Abeta challenge for 72 hrs by immunofluorescence microscopy; assay type: functional, tissue-based; settings: Hippocampus; in short: as §2
[13] = Inhibition of radioligand binding to N-methyl D-aspartate receptor phencyclidine binding site at 10 uM
In short: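 Radioligand binding panel. Values are average percentages of inhibition of specific binding, measured against potent standard ligands for each target.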

[14] = molecular target: 5-hydroxytryptamine receptor 2A (Homo sapiens) (UniProt P28223); assay: Inhibition of radioligand binding to 5HT2A at 10 uM; in short: as §1
Sequence of 5-hydroxytryptamine receptor 2A (Homo sapiens) (P28223 whole entry): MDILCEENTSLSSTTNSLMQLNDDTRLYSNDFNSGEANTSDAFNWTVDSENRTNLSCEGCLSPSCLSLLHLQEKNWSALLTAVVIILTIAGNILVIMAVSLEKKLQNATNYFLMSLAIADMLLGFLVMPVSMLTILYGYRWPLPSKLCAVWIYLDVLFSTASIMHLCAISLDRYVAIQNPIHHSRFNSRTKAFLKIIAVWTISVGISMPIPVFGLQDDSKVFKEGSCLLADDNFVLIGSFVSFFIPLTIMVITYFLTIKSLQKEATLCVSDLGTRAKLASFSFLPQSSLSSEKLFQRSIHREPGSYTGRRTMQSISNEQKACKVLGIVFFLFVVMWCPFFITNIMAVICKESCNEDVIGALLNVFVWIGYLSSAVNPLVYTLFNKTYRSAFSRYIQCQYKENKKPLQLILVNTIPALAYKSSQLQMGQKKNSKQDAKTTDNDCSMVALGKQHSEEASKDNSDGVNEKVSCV

CN(C)C(CN)c1ccccc1Cl (configuration not stated)
14 µM: Ki [5]
active: inhibition of tPA-induced Erk1/2 activation (active/inactive call) [2] | Activity [9] | Activity [12]
inactive: inhibition [13]
< 20%: inhibition [1] | inhibition [3] | inhibition [4] | inhibition [6] | inhibition [7] | inhibition [8] | inhibition [10] | inhibition [11] | inhibition [14]

CN1CCNC(c2ccccc2)C1 (configuration not stated)
18 µM: Ki [5]
inactive: inhibition [13]
< 20%: inhibition [1] | inhibition [3] | inhibition [4] | inhibition [6] | inhibition [7] | inhibition [8] | inhibition [10] | inhibition [11] | inhibition [14]
active: inhibition of tPA-induced Erk1/2 activation (active/inactive call) [2] | Activity [9] | Activity [12]

NCC12CCC3CC(CC3C1)C2 (configuration not stated)
inactive: inhibition [13]
< 20%: inhibition [1] | inhibition [3] | inhibition [4] | inhibition [6] | inhibition [8] | inhibition [10] | inhibition [11] | inhibition [14]
26 µM: Ki [5]
active: inhibition of tPA-induced Erk1/2 activation (active/inactive call) [2] | Activity [9] | Activity [12]
39%: inhibition [7]
